PMC3039817 (British Journal of Cancer, 2010)

Experiments:
RT112 cells = assay: Cell cycle distribution by flow cytometry; assay type: cell-based, human; settings: 500 nM, 24-h exposure
Procedure, shortened: (§1)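 Cells grown in standard medium at 37 °C, 5% CO2, then exposed to 500 nM test compound or DMSO for 24 h. Harvested cells were fixed overnight in 70% ethanol at 4 °C and rehydrated in PBS pH 7.4. They were then pelleted, stained with propidium iodide/RNase in the dark at 37 °C for 30 min, and analysed by flow cytometry. Three independent experiments; ANOVA.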

RT4 cells = assay: Cell cycle distribution by flow cytometry; assay type: cell-based, human; settings: 500 nM, 24-h exposure
Procedure, shortened: as §1

[1] = Toxicity in treated xenograft-bearing animals; assay type: in vivo, Balb/c immunodeficient nude mice; settings: nude mice, 20 mg kg–1 per day i.p.
Procedure, shortened: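 Male Balb/c nude mice aged 6–8 weeks carried flank trocar implants of ~2 mm3 MGH-U3, SW780 or RT112 tumour fragments. At mean 32 mm3, mice were randomised into groups of eight (untreated control or treated). Dosing was 20 mg kg−1 per day i.p. on days 0–3, plus days 6–9 for MGH-U3. Tumours were measured by caliper.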

SW780 cells = assay: Cell cycle distribution by flow cytometry; assay type: cell-based, human; settings: 500 nM, 24-h exposure
Procedure, shortened: as §1

[2] = system: phospho-ERK in 94-10 cells; assay: FGF2-induced and constitutive ERK phosphorylation in 94-10 cells; assay type: cell-based, human; settings: 500 nM, pretreated 1 h, FGF2 5 ng ml–1 + heparin 10 μg ml–1, 15 min
Procedure, shortened: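 94-10 cells (FGFR1-expressing) were pretreated 1 h with or without 500 nM test compound. They were then stimulated 15 min with heparin (10 μg ml–1) with or without FGF2 (5 ng ml–1). Lysis was in RIPAE buffer (Triton X-100, EDTA, SDS, deoxycholate, glycerol, protease inhibitors in PBS), cleared at 12 700 × g, 4 °C. Protein was measured by BCA, immunoblotted for phospho-ERK, reprobed for tubulin and detected by chemiluminescence.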

97-7 cells = assay: Cell cycle distribution by flow cytometry; assay type: cell-based, human; settings: 500 nM, 24-h exposure
Procedure, shortened: as §1

FGFR3 = FGFR3 (Homo sapiens, UniProt P22607); assay: FGFR3 phosphorylation in RT112 cells; assay type: cell-based; settings: 500 nM, 0–24 h
Procedure, shortened: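 RT112 cells were exposed to 500 nM test compound for 0–24 h and lysed in RIPAE buffer, cleared at 12 700 × g, 4 °C. FGFR3 was immunoprecipitated with an extracellular-domain antibody. Blots were probed with anti-phosphotyrosine (4G10), then stripped (Tris pH 7.5/urea, 55 °C, 30 min) and reprobed for FGFR3. Detection was by chemiluminescence.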

MGH-U3 cells = assay: Cell cycle distribution by flow cytometry; assay type: cell-based, human; settings: 500 nM, 24-h exposure
Procedure, shortened: as §1

Chain of FGFR3 (P22607 397-758 limits assumed): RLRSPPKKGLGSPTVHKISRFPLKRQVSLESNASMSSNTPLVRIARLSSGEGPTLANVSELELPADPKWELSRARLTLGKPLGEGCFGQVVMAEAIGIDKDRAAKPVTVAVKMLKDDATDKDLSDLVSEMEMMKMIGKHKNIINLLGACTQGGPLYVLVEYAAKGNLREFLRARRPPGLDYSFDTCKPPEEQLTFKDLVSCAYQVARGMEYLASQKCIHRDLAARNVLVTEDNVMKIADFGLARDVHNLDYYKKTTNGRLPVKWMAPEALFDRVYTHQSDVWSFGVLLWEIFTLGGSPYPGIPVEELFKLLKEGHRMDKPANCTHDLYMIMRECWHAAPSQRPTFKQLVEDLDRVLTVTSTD

Structure (SMILES)	cell cycle distribution (RT112 cells)	cell cycle distribution (RT4 cells)	toxicity in treated animals [1]	cell cycle distribution (SW780 cells)	FGF-induced and constitutive ERK phosphorylation [2]	cell cycle distribution (97-7 cells)	FGFR3 phosphorylation, time-course (FGFR3)	cell cycle distribution (MGH-U3 cells)
CCN(CC)CCCCNc1ncc2cc(-c3cc(OC)cc(OC)c3)c(NC(=O)NC(C)(C)C)nc2n1 [PD173074, 1-tert-butyl-3-[6-(3,5-dimethoxy-phenyl)-2-(4-diethylamino-butylamino)-pyrido[2,3-d]pyrimidin-7-yl]-urea]	significant increase in the proportion of cells in G1	significant increase in the proportion of cells in G1	No evidence of significant toxicity	no significant change in cell cycle distribution	block both FGF-induced and constitutive ERK phosphorylation	significant increase in the proportion of cells in G1	rapid and sustained inactivation of FGFR3	significant increase in the proportion of cells in G1
CN1CCN(c2ccc3nc(-c4c(N)c5c(F)cccc5[nH]c4=O)[nH]c3c2)CC1 [TKI-258]	significant increase in the proportion of cells in G1	significant increase in the proportion of cells in G1		no significant change in cell cycle distribution		significant increase in the proportion of cells in G1		significant increase in the proportion of cells in G1
